Test results from ChEMBL document CHEMBL3632499, “Synthesis and Antiproliferative Activity Evaluation of the Disulfide-Containing Cyclic Peptide Thiochondrilline C and Derivatives” (J Nat Prod, 2015).

What was measured:
Format in all cases: functional
[1] = test system: CCRF-CEM; assay: Antiproliferative activity against human CCRF-CEM cells
Summary of the method: (§1)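 Profiled in the National Cancer Institute 60 cancer cell line screen. Reported GI50 is the concentration giving 50% growth inhibition, TGI the concentration giving total growth inhibition, and LC50 the concentration giving 50% net cell killing. Values are averages ± SEM from two independent determinations.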

[2] = test system: HL-60(TB); assay: Antiproliferative activity against human HL-60(TB) cells
Summary of the method: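 Tested in the NCI 60 human cancer cell line panel. GI50 is the concentration giving 50% growth inhibition; TGI (total growth inhibition) and LC50 (50% net cell killing) were also derived. Values are the mean ± SEM of two independent determinations.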

[3] = test system: K562; assay: Antiproliferative activity against human K562 cells; summary of the method: as §1
[4] = Antiproliferative activity against human MOLT4 cells; summary of the method: as §1
[5] = Antiproliferative activity against human RPMI8226 cells; summary of the method: as §1
[6] = test system: SR; assay: Antiproliferative activity against human SR cells
Summary of the method: (§2)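 Run in the National Cancer Institute 60 cancer cell line panel. Read-outs: GI50, the concentration causing 50% growth inhibition; TGI, the concentration causing total growth inhibition; LC50, the concentration causing 50% net cell killing. Values are averages ± SEM from two independent determinations.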

[7] = test system: A549; assay: Antiproliferative activity against human A549/ATCC cells; summary of the method: as §1
[8] = Antiproliferative activity against human EKVX cells; summary of the method: as §1
[9] = test system: HOP-62; assay: Antiproliferative activity against human HOP62 cells; summary of the method: as §1
[10] = Antiproliferative activity against human HOP92 cells; summary of the method: as §1
[11] = test system: NCI-H226; assay: Antiproliferative activity against human NCI-H226 cells; summary of the method: as §1
[12] = test system: NCI-H23; assay: Antiproliferative activity against human NCI-H23 cells; summary of the method: as §1
[13] = test system: NCI-H322M; assay: Antiproliferative activity against human NCI-H322M cells; summary of the method: as §1
[14] = test system: NCI-H460; assay: Antiproliferative activity against human NCI-H460 cells; summary of the method: as §1
[15] = test system: NCI-H522; assay: Antiproliferative activity against human NCI-H522 cells; summary of the method: as §1
[16] = Antiproliferative activity against human COLO205 cells; summary of the method: as §1
[17] = Antiproliferative activity against human HCC2998 cells; summary of the method: as §1
[18] = test system: HCT-116; assay: Antiproliferative activity against human HCT116 cells; summary of the method: as §1
[19] = test system: HCT-15; assay: Antiproliferative activity against human HCT15 cells; summary of the method: as §1
[20] = test system: HT-29; assay: Antiproliferative activity against human HT-29 cells; summary of the method: as §1
[21] = test system: KM12; assay: Antiproliferative activity against human KM12 cells; summary of the method: as §1
[22] = test system: SW-620; assay: Antiproliferative activity against human SW620 cells; summary of the method: as §2
[23] = test system: SF-268; assay: Antiproliferative activity against human SF268 cells; summary of the method: as §1
[24] = Antiproliferative activity against human SF295 cells; summary of the method: as §1
[25] = Antiproliferative activity against human SF539 cells; summary of the method: as §1
[26] = test system: SNB-19; assay: Antiproliferative activity against human SNB19 cells; summary of the method: as §2
[27] = test system: SNB-75; assay: Antiproliferative activity against human SNB75 cells; summary of the method: as §2
[28] = test system: U-251; assay: Antiproliferative activity against human U251 cells; summary of the method: as §2
[29] = Antiproliferative activity against human LOXIMVI cells; conditions: LOX IMVI; summary of the method: as §1
[30] = test system: Malme-3M; assay: Antiproliferative activity against human MALME-3M cells; summary of the method: as §1
[31] = test system: M14; assay: Antiproliferative activity against human M14 cells; summary of the method: as §1
[32] = read-out: LC50 (the source's name)

**Q.** Which GI50 [1] does the source give for C[C@H](NC(=O)[C@@H]1CSSC[C@@H](NC(=O)c2nc3ccccc3cc2O)C(=O)NCC(=O)N1C)c1ccccc1 here?
**A.** 1.9 µM

**Q.** What about the TGI [1] of the same compound?
**A.** 10.5 µM

**Q.** What about the CC50 [1, 32] of the same compound?
**A.** > 50 µM

**Q.** What about the GI50 [2] of the same compound?
**A.** 1.2 µM

**Q.** What about the TGI [2] of the same compound?
**A.** 5.1 µM

**Q.** What about the CC50 [2, 32] of the same compound?
**A.** 38.8 µM

**Q.** What about the GI50 [3] of the same compound?
**A.** 0.7 µM

**Q.** What about the TGI [3] of the same compound?
**A.** 3.1 µM

**Q.** And the CC50 [3, 32]?
**A.** > 50 µM

**Q.** And the GI50 ([4]; MOLT-4)?
**A.** 0.9 µM

**Q.** And the TGI ([4]; MOLT-4)?
**A.** 3.3 µM

**Q.** And the CC50 ([4]; MOLT-4, read-out: LC50 (the source's name))?
**A.** > 50 µM

**Q.** And the GI50 ([5]; RPMI-8226)?
**A.** 5.7 µM

**Q.** And the TGI ([5]; RPMI-8226)?
**A.** 21.6 µM

**Q.** And the CC50 ([5]; RPMI-8226, read-out: LC50 (the source's name))?
**A.** > 50 µM

**Q.** And the GI50 [6]?
**A.** 0.2 µM

**Q.** And the TGI [6]?
**A.** 1.2 µM

**Q.** And the CC50 [6, 32]?
**A.** > 50 µM

**Q.** What about the GI50 [7] of the same compound?
**A.** 7.1 µM

**Q.** And the TGI [7]?
**A.** 15.7 µM

**Q.** What about the CC50 [7, 32] of the same compound?
**A.** 35.3 µM

**Q.** What about the GI50 [8] of the same compound?
**A.** 3.8 µM

**Q.** What about the TGI [8] of the same compound?
**A.** 11.8 µM

**Q.** What about the CC50 [8, 32] of the same compound?
**A.** 31.4 µM

**Q.** And the GI50 [9]?
**A.** 12.2 µM

**Q.** What about the TGI [9] of the same compound?
**A.** 21 µM

**Q.** And the CC50 [9, 32]?
**A.** 36.8 µM

**Q.** What about the GI50 ([10]; HOP-92) of the same compound?
**A.** 9.7 µM

**Q.** What about the TGI ([10]; HOP-92) of the same compound?
**A.** 18.6 µM

**Q.** What about the CC50 ([10]; HOP-92, read-out: LC50 (the source's name)) of the same compound?
**A.** 35.6 µM

**Q.** And the GI50 [11]?
**A.** 8.9 µM

**Q.** What about the TGI [11] of the same compound?
**A.** 17.4 µM

**Q.** What about the CC50 [11, 32] of the same compound?
**A.** 34.2 µM

**Q.** What about the GI50 [12] of the same compound?
**A.** 5.2 µM

**Q.** What about the TGI [12] of the same compound?
**A.** 12.6 µM

**Q.** What about the CC50 [12, 32] of the same compound?
**A.** 29.7 µM

**Q.** What about the GI50 [13] of the same compound?
**A.** 7.1 µM

**Q.** What about the TGI [13] of the same compound?
**A.** 20.1 µM

**Q.** What about the CC50 [13, 32] of the same compound?
**A.** > 50 µM

**Q.** What about the GI50 [14] of the same compound?
**A.** 1.3 µM

**Q.** What about the TGI [14] of the same compound?
**A.** 8 µM

**Q.** And the CC50 [14, 32]?
**A.** 30.5 µM

**Q.** What about the GI50 [15] of the same compound?
**A.** 3.6 µM

**Q.** What about the TGI [15] of the same compound?
**A.** 10.5 µM

**Q.** And the CC50 [15, 32]?
**A.** 29.1 µM

**Q.** What about the GI50 ([16]; COLO 205) of the same compound?
**A.** 1 µM

**Q.** And the TGI ([16]; COLO 205)?
**A.** 2.3 µM

**Q.** And the CC50 ([16]; COLO 205, read-out: LC50 (the source's name))?
**A.** 7.2 µM

**Q.** And the GI50 ([17]; HCC 2998)?
**A.** 7.9 µM

**Q.** And the TGI ([17]; HCC 2998)?
**A.** 17.9 µM

**Q.** And the CC50 ([17]; HCC 2998, read-out: LC50 (the source's name))?
**A.** > 50 µM

**Q.** What about the GI50 [18] of the same compound?
**A.** 1.8 µM

**Q.** And the TGI [18]?
**A.** 6 µM

**Q.** What about the CC50 [18, 32] of the same compound?
**A.** 18.3 µM

**Q.** What about the GI50 [19] of the same compound?
**A.** 2.6 µM

**Q.** What about the TGI [19] of the same compound?
**A.** 9.7 µM

**Q.** And the CC50 [19, 32]?
**A.** 25.9 µM

**Q.** And the GI50 [20]?
**A.** 1.2 µM

**Q.** And the TGI [20]?
**A.** 3.9 µM

**Q.** And the CC50 [20, 32]?
**A.** 12.4 µM

**Q.** And the GI50 [21]?
**A.** 0.6 µM

**Q.** And the TGI [21]?
**A.** 8.6 µM

**Q.** And the CC50 [21, 32]?
**A.** 28.3 µM

**Q.** What about the GI50 [22] of the same compound?
**A.** 1.9 µM

**Q.** And the TGI [22]?
**A.** 6.3 µM

**Q.** What about the CC50 [22, 32] of the same compound?
**A.** 33.2 µM

**Q.** What about the GI50 [23] of the same compound?
**A.** 0.4 µM

**Q.** What about the TGI [23] of the same compound?
**A.** 11.1 µM

**Q.** What about the CC50 [23, 32] of the same compound?
**A.** 35.6 µM

**Q.** What about the GI50 ([24]; SF-295) of the same compound?
**A.** 7.4 µM

**Q.** What about the TGI ([24]; SF-295) of the same compound?
**A.** 16.3 µM

**Q.** And the CC50 ([24]; SF-295, read-out: LC50 (the source's name))?
**A.** 35.8 µM

**Q.** What about the GI50 ([25]; SF-539) of the same compound?
**A.** 2 µM

**Q.** And the TGI ([25]; SF-539)?
**A.** 9.4 µM

**Q.** And the CC50 ([25]; SF-539, read-out: LC50 (the source's name))?
**A.** 27.3 µM

**Q.** And the GI50 [26]?
**A.** 7.3 µM

**Q.** And the TGI [26]?
**A.** 19.5 µM

**Q.** And the CC50 [26, 32]?
**A.** > 50 µM

**Q.** What about the GI50 [27] of the same compound?
**A.** 7.7 µM

**Q.** And the TGI [27]?
**A.** > 50 µM

**Q.** What about the CC50 [27, 32] of the same compound?
**A.** > 50 µM

**Q.** And the GI50 [28]?
**A.** 2.5 µM

**Q.** What about the TGI [28] of the same compound?
**A.** 7.7 µM

**Q.** What about the CC50 [28, 32] of the same compound?
**A.** 20.4 µM

**Q.** What about the GI50 [29] of the same compound?
**A.** 0.7 µM

**Q.** What about the TGI [29] of the same compound?
**A.** 1.5 µM

**Q.** And the CC50 [29, 32]?
**A.** 3.6 µM

**Q.** What about the GI50 [30] of the same compound?
**A.** 6.1 µM

**Q.** And the TGI [30]?
**A.** 14 µM

**Q.** And the CC50 [30, 32]?
**A.** 32.3 µM

**Q.** What about the GI50 [31] of the same compound?
**A.** 0.3 µM

**Q.** What about the TGI [31] of the same compound?
**A.** 10.3 µM
